Results reported in ChEMBL document CHEMBL3046106, “Synthesis and herbicidal activity of diphenyl ether derivatives containing unsaturated carboxylates” (J Agric Food Chem, 2011).

How the values were obtained:
[1] = tested on: Abutilon theophrasti; test: Herbicidal activity against Abutilon theophrasti (velvetleaf) at 2000 g/hm2 postemergent application after 2 weeks; assay type: functional
Method in brief: (§1)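 Seedlings grown 14 days in the greenhouse; plants uniform in size and stage were chosen. Test compound in acetone sprayed post-emergence at a carrier volume equivalent to 187 L/ha. Plants returned to the greenhouse and watered; untreated plants served as control. Each species scored visually two weeks after application on a 0–100 scale (0 no activity, 100 total control).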

[2] = tested on: Abutilon theophrasti; test: Herbicidal activity against Abutilon theophrasti (velvetleaf) at 1000 g/hm2 postemergent application after 2 weeks; assay type: functional; method in brief: as §1
[3] = tested on: Digitaria sanguinalis; test: Herbicidal activity against Digitaria sanguinalis (hairy crabgrass) at 2000 g/hm2 postemergent application after 2 weeks; assay type: functional; method in brief: as §1
[4] = tested on: Digitaria sanguinalis; test: Herbicidal activity against Digitaria sanguinalis (hairy crabgrass) at 1000 g/hm2 postemergent application after 2 weeks; assay type: functional; method in brief: as §1
[5] = tested on: Echinochloa crus-galli; test: Herbicidal activity against Echinochloa crus-galli (barnyard grass) at 2000 g/hm2 postemergent application after 2 weeks; assay type: functional; method in brief: as §1
[6] = tested on: Echinochloa crus-galli; test: Herbicidal activity against Echinochloa crus-galli (barnyard grass) at 1000 g/hm2 postemergent application after 2 weeks; assay type: functional; method in brief: as §1
[7] = tested on: Abutilon theophrasti; test: Herbicidal activity against Abutilon theophrasti (velvetleaf) at 100 g/hm2 postemergent application after 2 weeks; assay type: functional; method in brief: as §1
[8] = tested on: Digitaria sanguinalis; test: Herbicidal activity against Digitaria sanguinalis (hairy crabgrass) at 100 g/hm2 postemergent application after 2 weeks; assay type: functional; method in brief: as §1
[9] = tested on: Echinochloa crus-galli; test: Herbicidal activity against Echinochloa crus-galli (barnyard grass) at 100 g/hm2 postemergent application after 2 weeks; assay type: functional; method in brief: as §1
[10] = Crop selectivity index, ratio of LD10 for soybean to LD90 for velvetleaf
[11] = tested on: Triticum aestivum; test: Toxicity against Triticum aestivum (wheat) at 400 g/hm2 postemergent application after 2 weeks; assay type: organism-based; details: in vivo, other, 336 h
Method in brief: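 Greenhouse post-emergence test: plants grown 14 days, then chosen for uniform size and stage. Compound dissolved in acetone and sprayed at a carrier volume equivalent to 187 L per hectare, over […]. Untreated plants served as control. Plants were rated two weeks after application on a 0–100 scale (0 no activity, 100 total control).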

[12] = tested on: Triticum aestivum; test: Toxicity against Triticum aestivum (wheat) at 100 g/hm2 postemergent application after 2 weeks; assay type: organism-based; details: in vivo, other, 336 h; method in brief: as §1
[13] = tested on: Glycine max; test: Toxicity against Glycine max (soybean) at 400 g/hm2 postemergent application after 2 weeks; assay type: organism-based; details: in vivo, other, 336 h; method in brief: as §1
[14] = tested on: Glycine max; test: Toxicity against Glycine max (soybean) at 100 g/hm2 postemergent application after 2 weeks; assay type: organism-based; details: in vivo, other, 336 h; method in brief: as §1
[15] = tested on: Glycine max; test: Toxicity against Glycine max (soybean) at postemergent application after 2 weeks; assay type: organism-based; details: in vivo, other, 336 h; method in brief: as §1
[16] = tested on: Abutilon theophrasti; test: Herbicidal activity against Abutilon theophrasti (velvetleaf) at postemergent application after 2 weeks; assay type: functional; method in brief: as §1
[17] = tested on: Xanthium strumarium; test: Herbicidal activity against Xanthium strumarium (cocklebur) at 100 g/hm2 postemergent application after 2 weeks; assay type: functional; method in brief: as §1
[18] = tested on: Xanthium strumarium; test: Herbicidal activity against Xanthium strumarium (cocklebur) at 400 g/hm2 postemergent application after 2 weeks; assay type: functional; method in brief: as §1
[19] = tested on: Commelina communis; test: Herbicidal activity against Commelina communis (Asiatic dayflower) at 100 g/hm2 post-emergent application after 2 weeks; assay type: functional; method in brief: as §1
[20] = tested on: Commelina communis; test: Herbicidal activity against Commelina communis (Asiatic dayflower) at 400 g/hm2 post-emergent application after 2 weeks; assay type: functional; method in brief: as §1
[21] = tested on: Amaranthus retroflexus; test: Herbicidal activity against Amaranthus retroflexus at 400 g/hm2 postemergent application after 2 weeks; assay type: functional; method in brief: as §1
[22] = tested on: Portulaca oleracea; test: Herbicidal activity against Portulaca oleracea at 400 g/hm2 postemergent application after 2 weeks; assay type: functional; method in brief: as §1
[23] = tested on: Abutilon theophrasti; test: Herbicidal activity against Abutilon theophrasti (velvetleaf) at 400 g/hm2 postemergent application after 2 weeks; assay type: functional; method in brief: as §1
[24] = tested on: Abutilon theophrasti; test: Herbicidal activity against Abutilon theophrasti (velvetleaf) at 40 g/hm2 postemergent application after 2 weeks; assay type: functional; method in brief: as §1
[25] = tested on: Abutilon theophrasti; test: Herbicidal activity against Abutilon theophrasti (velvetleaf) at 200 g/hm2 postemergent application after 2 weeks; assay type: functional; method in brief: as §1
[26] = tested on: Digitaria sanguinalis; test: Herbicidal activity against Digitaria sanguinalis (hairy crabgrass) at 400 g/hm2 postemergent application after 2 weeks; assay type: functional; method in brief: as §1
[27] = tested on: Digitaria sanguinalis; test: Herbicidal activity against Digitaria sanguinalis (hairy crabgrass) at 200 g/hm2 postemergent application after 2 weeks; assay type: functional; method in brief: as §1
[28] = tested on: Digitaria sanguinalis; test: Herbicidal activity against Digitaria sanguinalis (hairy crabgrass) at 40 g/hm2 postemergent application after 2 weeks; assay type: functional; method in brief: as §1
[29] = tested on: Echinochloa crus-galli; test: Herbicidal activity against Echinochloa crus-galli (barnyard grass) at 400 g/hm2 postemergent application after 2 weeks; assay type: functional; method in brief: as §1
[30] = tested on: Echinochloa crus-galli; test: Herbicidal activity against Echinochloa crus-galli (barnyard grass) at 40 g/hm2 postemergent application after 2 weeks; assay type: functional; method in brief: as §1
[31] = tested on: Echinochloa crus-galli; test: Herbicidal activity against Echinochloa crus-galli (barnyard grass) at 200 g/hm2 postemergent application after 2 weeks; assay type: functional; method in brief: as §1
[32] = tested on: Setaria glauca (foxtail); test: Herbicidal activity against Setaria glauca at 400 g/hm2 postemergent application after 2 weeks
[33] = tested on: Triticum aestivum; test: Toxicity against Triticum aestivum (wheat) at 25 g/hm2 postemergent application after 2 weeks; assay type: organism-based; details: in vivo, other, 336 h
[34] = tested on: Glycine max; test: Toxicity against Glycine max (soybean) at 25 g/hm2 postemergent application after 2 weeks; assay type: organism-based; details: in vivo, other, 336 h
[35] = tested on: Xanthium strumarium; test: Herbicidal activity against Xanthium strumarium (cocklebur) at 25 g/hm2 postemergent application after 2 weeks; assay type: functional; method in brief: as §1
[36] = tested on: Xanthium strumarium; test: Herbicidal activity against Xanthium strumarium (cocklebur) at 40 g/hm2 postemergent application after 2 weeks; assay type: functional; method in brief: as §1
[37] = tested on: Commelina communis; test: Herbicidal activity against Commelina communis (Asiatic dayflower) at 25 g/hm2 post-emergent application after 2 weeks; assay type: functional; method in brief: as §1
[38] = tested on: Commelina communis; test: Herbicidal activity against Commelina communis (Asiatic dayflower) at 40 g/hm2 post-emergent application after 2 weeks; assay type: functional; method in brief: as §1
[39] = tested on: Amaranthus retroflexus; test: Herbicidal activity against Amaranthus retroflexus at 40 g/hm2 postemergent application after 2 weeks; assay type: functional; method in brief: as §1
[40] = tested on: Portulaca oleracea; test: Herbicidal activity against Portulaca oleracea at 40 g/hm2 postemergent application after 2 weeks; assay type: functional; method in brief: as §1
[41] = tested on: Abutilon theophrasti; test: Herbicidal activity against Abutilon theophrasti (velvetleaf) at 25 g/hm2 postemergent application after 2 weeks; assay type: functional; method in brief: as §1
[42] = tested on: Abutilon theophrasti; test: Herbicidal activity against Abutilon theophrasti (velvetleaf) at 30 g/hm2 postemergent application after 2 weeks; assay type: functional; method in brief: as §1
[43] = tested on: Abutilon theophrasti; test: Herbicidal activity against Abutilon theophrasti (velvetleaf) at 120 g/hm2 postemergent application after 2 weeks; assay type: functional; method in brief: as §1
[44] = tested on: Abutilon theophrasti; test: Herbicidal activity against Abutilon theophrasti (velvetleaf) at 480 g/hm2 postemergent application after 2 weeks; assay type: functional; method in brief: as §1
[45] = tested on: Digitaria sanguinalis; test: Herbicidal activity against Digitaria sanguinalis (hairy crabgrass) at 25 g/hm2 postemergent application after 2 weeks; assay type: functional; method in brief: as §1
[46] = tested on: Digitaria sanguinalis; test: Herbicidal activity against Digitaria sanguinalis (hairy crabgrass) at 120 g/hm2 postemergent application after 2 weeks; assay type: functional; method in brief: as §1
[47] = tested on: Digitaria sanguinalis; test: Herbicidal activity against Digitaria sanguinalis (hairy crabgrass) at 30 g/hm2 postemergent application after 2 weeks; assay type: functional; method in brief: as §1
[48] = tested on: Digitaria sanguinalis; test: Herbicidal activity against Digitaria sanguinalis (hairy crabgrass) at 480 g/hm2 postemergent application after 2 weeks; assay type: functional; method in brief: as §1
[49] = tested on: Echinochloa crus-galli; test: Herbicidal activity against Echinochloa crus-galli (barnyard grass) at 25 g/hm2 postemergent application after 2 weeks; assay type: functional; method in brief: as §1
[50] = tested on: Echinochloa crus-galli; test: Herbicidal activity against Echinochloa crus-galli (barnyard grass) at 30 g/hm2 postemergent application after 2 weeks; assay type: functional; method in brief: as §1
[51] = tested on: Echinochloa crus-galli; test: Herbicidal activity against Echinochloa crus-galli (barnyard grass) at 120 g/hm2 postemergent application after 2 weeks; assay type: functional; method in brief: as §1
[52] = tested on: Echinochloa crus-galli; test: Herbicidal activity against Echinochloa crus-galli (barnyard grass) at 480 g/hm2 postemergent application after 2 weeks; assay type: functional; method in brief: as §1
[53] = tested on: Setaria glauca (foxtail); test: Herbicidal activity against Setaria glauca at 40 g/hm2 postemergent application after 2 weeks

In the case of `C=CCOC(=O)/C=C/COC(=O)c1cc(Oc2ccc(C(F)(F)F)cc2Cl)ccc1[N+](=O)[O-]`, the Activity [1] is reported as 100%, the Activity [2] is reported as 80% and the Activity [3] is reported as 55%. The Activity [4] was 25%, the Activity [5] was 60% and the Activity [6] was 30%.
`O=C(O)c1cc(Oc2ccc(C(F)(F)F)cc2Cl)ccc1[N+](=O)[O-]` [ACIFLUORFEN] showed an Activity [7] of 85%, an Activity [8] of 10% and an Activity [9] of 25%. For the same compound, the Selectivity Index [10] was 3.4, the Activity [11] was 15% and the Activity [12] was 0%. It also gave an Activity [13] of 10%, an Activity [14] of 5% and an LD10 [15] of 461.8 g/hm2. The LD90 [16] was 137.4 g/hm2, the Activity [17] was 80% and the Activity [18] was <70%. The Activity [19] was 60%, the Activity [20] was <70% and the Activity [21] was 95%. The Activity [22] was 95%, the Activity [23] was 70% and the Activity [24] was 50%. The Activity [25] was 95%, the Activity [2] was 100% and the Activity [26] was 70%. For the same compound, the Activity [27] was 0%, the Activity [28] was 0% and the Activity [4] was 10%. The Activity [29] was <70%, the Activity [30] was 20% and the Activity [31] was 50%. For the same compound, the Activity [6] was 90% and the Activity [32] was <70%.
For `CCOC(=O)/C=C/COC(=O)c1cc(Oc2ccc(C(F)(F)F)cc2Cl)ccc1[N+](=O)[O-]`, the Activity [7] was 100%, the Activity [8] was 60% and the Activity [9] was 55%. For the same compound, the Selectivity Index [10] was 3.2, the Activity [12] was 25% and the Activity [33] was 10%. For the same compound, the Activity [14] was 10%, the Activity [34] was 5% and the LD10 [15] was 63 g/hm2. It also gave an LD90 [16] of 19.4 g/hm2, an Activity [35] of 40% and an Activity [17] of 98%. It also gave an Activity [36] of 70%, an Activity [19] of 95% and an Activity [37] of 35%. The Activity [38] was <70%, the Activity [39] was 95% and the Activity [40] was 95%. For the same compound, the Activity [41] was 65%, the Activity [42] was 95% and the Activity [43] was 99%. It also gave an Activity [44] of 100%, an Activity [24] of 95% and an Activity [45] of 5%. It also gave an Activity [46] of 80%, an Activity [47] of 60% and an Activity [48] of 90%. The Activity [28] was 70%, the Activity [49] was 0% and the Activity [50] was 40%. The Activity [51] was 50%, the Activity [30] was <70% and the Activity [52] was 70%. For the same compound, the Activity [53] was <70%.
